The subject of experiment [1] is T47D. In words: Induction of apoptosis in human T47D cells assessed as caspase activation after 24 hrs by HTS assay. Format: functional, cell-based. In outline:
(§1)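 Proprietary cell- and caspase-based HTS assay in ATCC-sourced cells; EC50 values given as mean ± SEM of three or more experiments.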

Experiment [2] concerns HCT-116. As to the kind of experiment: Induction of apoptosis in human HCT116 cells assessed as caspase activation after 24 hrs by HTS assay. In kind it is functional, cell-based. The conditions noted are these: HCT-116, 24 h. In a few lines: as §1
The test system of experiment [3] is SNU-398. As to the kind of experiment: Induction of apoptosis in human SNU398 cells assessed as caspase activation after 24 hrs by HTS assay. The conditions noted are these: SNU-398, 24 h. In kind it is functional, cell-based. In outline:
as §1

Experiment [4] relates to T47D. As to the kind of experiment: Growth inhibition of human T47D cells after 48 hrs. Format: functional. In outline: (§2)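 Cells (ATCC-sourced) exposed to compound for 48 h at 37 °C; CellTiter-Glo reagent added, mixed by agitation, incubated 10–15 min at room temperature, luminescence read. GI50 taken as concentration giving 50% inhibition of cell growth.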
The subject of experiment [5] is HCT-116. As to the kind of experiment: Growth inhibition of human HCT116 cells after 48 hrs. Format: functional. The conditions noted are these: HCT-116, 48 h. In a few lines: as §2
Experiment [6] concerns SNU-398. As to the kind of experiment: Growth inhibition of human SNU398 cells after 48 hrs. In kind it is functional. The conditions noted are these: SNU-398, 48 h. In outline: as §2
Experiment [7] in a line: Inhibition of tubulin polymerization.
Another experiment relates to MCF7. In words: Cell cycle arrest in human MCF7 cells by accumulation at G2/M phase. Format: functional, cell-based.

The values that follow come from ChEMBL document CHEMBL1140741, “Discovery of 4-aryl-4H-chromenes as a new series of apoptosis inducers using a cell- and caspase-based high throughput screening assay. 4. Structure-activity relationships of N-alkyl substituted pyrrole fused at the 7,8-positions” (J Med Chem, 2008).

Calls of active or inactive are those of the source. The calls are words filed in the database; no cut-off is given here.

For the molecule `CC[C@]1(O)C[C@H]2CN(CCc3c([nH]c4ccccc34)[C@@](C(=O)OC)(c3cc4c(cc3OC)N(C=O)[C@H]3[C@@](O)(C(=O)OC)[C@H](OC(C)=O)[C@]5(CC)C=CCN6CC[C@]43[C@@H]65)C2)C1` [VINCRISTINE], the EC50 in the experiment on T47D [1] stood at 43 nM; with HCT-116 [2], 58 nM; in the experiment with SNU-398 [3], 12 nM.

Turning to `COc1cc(C2C(C#N)=C(N)Oc3c2ccc2c3ccn2C)cc(OC)c1OC` (stereo not given), the values for the EC50 in the experiment on T47D [1], with HCT-116 [2] and with SNU-398 [3] were 4 nM, 6 nM and 3 nM, respectively.

With `Cc1cncc(C2C(C#N)=C(N)Oc3c2ccc2c3ccn2C)c1` (stereo not given), the figures for the EC50 in the experiment with T47D [1], with HCT-116 [2] and in the experiment on SNU-398 [3] were 3 nM, 3 nM and 2 nM, respectively. In addition, the GI50 in the experiment with T47D [4] stood at 8 nM; in the experiment with HCT-116 [5], 3 nM; in the experiment on SNU-398 [6] it was 2 nM.

On to `COc1cc(C2C(C#N)=C(N)Oc3c2ccc2ccn(C)c32)cc(Br)c1OC` (stereo not given), for which the results for the concentration for a half-maximal effect (EC50) with T47D [1], in the experiment with HCT-116 [2] and in the experiment with SNU-398 [3] were 150 nM, 170 nM and 130 nM, respectively.

Take `COc1cc(C2C(C#N)=C(N)Oc3c2ccc2[nH]ccc32)cc(Br)c1OC` (stereo not given): the EC50 is 5 nM with T47D [1], 14 nM in the experiment with HCT-116 [2] and 15 nM in the experiment on SNU-398 [3]. For the same molecule, the GI50 in the experiment on T47D [4] is 8 nM; in the experiment on HCT-116 [5] it was 20 nM; in the experiment on SNU-398 [6], 14 nM.

As to `COc1cc(C2C(C#N)=C(N)Oc3c2ccc2[nH]c(C)cc32)cc(Br)c1OC` (stereo not given), the EC50 in the experiment with T47D [1] was determined as 30 nM; in the experiment with HCT-116 [2] it was 54 nM; in the experiment on SNU-398 [3] it was 27 nM.

Consider `COc1cc2c(c(OC)c1OC)-c1ccc(OC)c(=O)cc1[C@@H](NC(C)=O)CC2` [COLCHICINE], for which the EC50 in the experiment with HCT-116 [2] amounted to 15 nM; with SNU-398 [3], 4 nM. In the experiment with T47D [4], this molecule yielded a GI50 of 7 nM.

In the case of `COc1cc(C2C(C#N)=C(N)Oc3c2ccc2c3ccn2C)cc(Br)c1OC` (stereo not given), the EC50 was 2 nM in the experiment with T47D [1], 3 nM with HCT-116 [2] and 2 nM with SNU-398 [3]. The GI50 with T47D [4] is 0.3 nM; with HCT-116 [5], 1.4 nM; in the experiment with SNU-398 [6], 0.2 nM. The half-inhibitory concentration (IC50) in experiment [7] amounted to 900 nM. Also, the outcome with MCF7 was Active.

On to `COc1cncc(C2C(C#N)=C(N)Oc3c2ccc2c3ccn2C)c1` (stereo not given), for which the EC50 in the experiment with T47D [1], in the experiment on HCT-116 [2] and in the experiment with SNU-398 [3] was 3 nM in each case.

Take `CCn1ccc2c3c(ccc21)C(c1cc(Br)c(OC)c(OC)c1)C(C#N)=C(N)O3` (stereo not given): the EC50 with T47D [1] stood at 39 nM; with HCT-116 [2] it was 44 nM; with SNU-398 [3], 25 nM.

For `CC[C@]1(O)C[C@@H]2CN(CCc3c([nH]c4ccccc34)[C@@](C(=O)OC)(c3cc4c(cc3OC)N(C)[C@H]3[C@@](O)(C(=O)OC)[C@H](OC(C)=O)[C@]5(CC)C=CCN6CC[C@]43[C@@H]65)C2)C1` [VINBLASTINE], the figures for the half-maximal effective concentration (EC50) in the experiment with T47D [1], in the experiment with HCT-116 [2] and in the experiment with SNU-398 [3] were 43 nM, 44 nM and 38 nM, respectively. In the experiment on T47D [4], the GI50 was determined as 7 nM.

Consider `COc1cccc(C2C(C#N)=C(N)Oc3c2ccc2c3ccn2C)c1` (stereo not given), for which the EC50 in the experiment with T47D [1] worked out at 6 nM; with HCT-116 [2], 7 nM; in the experiment with SNU-398 [3], 5 nM.

As to `COc1cc(C2C(C#N)=C(N)Oc3c2ccc2c3ccn2C)cc2c1OCO2` (stereo not given), the EC50 in the experiment with T47D [1] turned out to be 17 nM; in the experiment with HCT-116 [2], 15 nM; in the experiment with SNU-398 [3] it was 12 nM.

Take `COc1cc(C2C(C#N)=C(N)Oc3c2ccc2c3ccn2CO)cc(Br)c1OC` (stereo not given): the EC50 is 3 nM in the experiment on T47D [1], 3 nM in the experiment on HCT-116 [2] and 2 nM in the experiment on SNU-398 [3]. In addition, the GI50 in the experiment with T47D [4] stood at 2 nM; in the experiment with HCT-116 [5], 4 nM; in the experiment with SNU-398 [6], 1 nM.

As for `COc1cc(OC)cc(C2C(C#N)=C(N)Oc3c2ccc2c3ccn2C)c1` (stereo not given), the EC50 in the experiment with T47D [1] was 5 nM; with HCT-116 [2], 6 nM; in the experiment with SNU-398 [3], 3 nM.

On to `COc1cc(C2C(C#N)=C(N)Oc3c2ccc2c3ncn2C)cc(Br)c1OC` (stereo not given), for which the EC50 in the experiment on T47D [1] amounted to 4 nM; with HCT-116 [2], 5 nM; in the experiment on SNU-398 [3], 3 nM.

With `COc1cc(C2C(C#N)=C(N)Oc3c2ccc2c3CCN2C)cc(Br)c1OC` (stereo not given), the concentration for a half-maximal effect (EC50) with T47D [1] worked out at 2 nM; in the experiment with HCT-116 [2], 4 nM; in the experiment with SNU-398 [3] it was 1 nM. Besides, the 50% growth inhibitory concentration (GI50) in the experiment with T47D [4] was determined as 7 nM; in the experiment with HCT-116 [5] it was 4 nM; in the experiment with SNU-398 [6], 1 nM.

As to `COc1cc(C2C(C#N)=C(N)Oc3c2ccc2cc[nH]c32)cc(Br)c1OC` (stereo not given), the EC50 is 16 nM in the experiment with T47D [1], 69 nM with HCT-116 [2] and 86 nM in the experiment on SNU-398 [3].

For `CC(=O)O[C@H]1C(=O)[C@@]2(C)[C@H]([C@H](OC(=O)c3ccccc3)[C@]3(O)C[C@H](OC(=O)[C@H](O)[C@@H](NC(=O)c4ccccc4)c4ccccc4)C(C)=C1C3(C)C)[C@]1(OC(C)=O)CO[C@@H]1C[C@@H]2O` [PACLITAXEL], the EC50 with T47D [1] amounted to 36 nM; in the experiment with HCT-116 [2], 24 nM; in the experiment with SNU-398 [3] it was 11 nM.

A word on the EC50: it is the concentration giving half of the maximal effect. What is called GI50 is the concentration that inhibits growth by half. Low values mean more potent growth inhibition, high ones less potent growth inhibition. Usually IC50 stands for the midpoint of a concentration-inhibition curve. A low value points to greater potency in that assay.
